From ChEMBL document CHEMBL1123939, “Evaluation of isomeric 4-(chlorohydroxyphenyl)-1,2,3,4-tetrahydroisoquinolines as dopamine D-1 antagonists” (J Med Chem, 1987)
Active and inactive are the calls of the source. No cut-off for these calls is given here.

How the values were obtained:
Format in all cases: protein assay
[1] = target: T1, Adenylate cyclase (Rattus norvegicus) (UniProt D4A3N4+P26770+Q04400+P26769+Q03343+P40146+Q8CFM9+P21932); assay: Inhibition of dopamine sensitive adenylate cyclase at 1 uM; […]
[2] = target: T1, Adenylate cyclase (Rattus norvegicus); assay: Inhibition of dopamine sensitive adenylate cyclase at 10 uM
[3] = target: T1, Adenylate cyclase (Rattus norvegicus); assay: Inhibition of dopamine sensitive adenylate cyclase at 100 uM
[4] = target: T1, Adenylate cyclase (Rattus norvegicus); assay: Inhibition of dopamine sensitive adenylate cyclase at 0.01 uM
Method in brief: (§1)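 Rat retinas homogenized in 150 vol/wt 2.0 mM Tris-HCl pH 7.4 with 2 mM EDTA. Incubated 20 min, 30 °C. Stopped with SDS/ATP/cyclic AMP containing [3H]cyclic AMP, then heated 85 °C, 2 min.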

[5] = target: T1, Adenylate cyclase (Rattus norvegicus); assay: Inhibition of dopamine sensitive adenylate cyclase at 0.1 uM; method in brief: as §1
[6] = target: T1, Adenylate cyclase (Rattus norvegicus); assay: Inhibition of dopamine sensitive adenylate cyclase at 1 uM; method in brief: as §1
[7] = target: T1, Adenylate cyclase (Rattus norvegicus); assay: Inhibition of dopamine sensitive adenylate cyclase at 10 uM; No inhibition
[8] = target: T1, Adenylate cyclase (Rattus norvegicus); assay: Inhibition of dopamine sensitive adenylate cyclase at 100 uM; No inhibition
[9] = target: T1, Adenylate cyclase (Rattus norvegicus); assay: Inhibition of dopamine sensitive adenylate cyclase at 30 uM

For `Oc1cc(C2CNCc3ccccc32)ccc1Cl` (stereo unspecified), the inhibition [1] was “inactive”, the inhibition [2] was 8.9% and the inhibition [3] was 26.3%.
In the case of `Oc1cccc(C2CNCc3ccccc32)c1` (stereo unspecified), the inhibition [1] was “inactive”, the inhibition [2] was 8.8% and the inhibition [3] was 22.9%.
In the case of `CN1CCc2cc(Cl)c(O)cc2[C@@H](c2ccccc2)C1`, the inhibition [4] was 23.2%, the inhibition [5] was 59.9% and the inhibition [6] was 74.3%.
With `Oc1ccc(C2CNCc3ccccc32)cc1Cl` (stereo unspecified) the inhibition [1] was “inactive”, the inhibition [7] was “inactive” and the inhibition [8] was “inactive”.
With `CN1Cc2ccccc2C(c2ccc(Cl)c(O)c2)C1` (stereo unspecified) the inhibition [1] was “inactive”, the inhibition [2] was 21% and the inhibition [3] was 57.9%. It also gave an inhibition [9] of 45.1%.
